Experimental data: ChEMBL document CHEMBL1127060 (1993)
The source made the active and inactive calls. The calls are words filed in the database; no cut-off is given here.

Tests used:
Cavia porcellus [1] = organism: Cavia porcellus; experiment: Tested for relaxation of carbachol-contracted guinea pig taenia coli at 37 degree C; type: functional
Procedure, shortened: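 Carbachol-precontracted guinea pig taenia coli segments in 37 °C organ baths with oxygenated Krebs solution. Tension changes were recorded in response to increasing nucleotide concentrations. At least two determinations. Responses were expressed as % relaxation of the carbachol-induced contraction and reported as pD2. ATP was tested on every preparation.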

Cavia porcellus [2] = organism: Cavia porcellus; experiment: Tested for contraction of guinea pig vas deferens at 37 degree C; Potency equal to ATP; type: functional
Oryctolagus cuniculus [3] = organism: Oryctolagus cuniculus; experiment: Tested for relaxation of carbachol-contracted rabbit mesenteric artery at 37 degree C; Potency equal to 2MeSATP; type: functional
Oryctolagus cuniculus [4] = organism: Oryctolagus cuniculus; experiment: Tested for relaxation of carbachol-contracted rabbit aorta at 37 degree C; Potency equal to 2MeSATP; type: functional
Oryctolagus cuniculus [5] = organism: Oryctolagus cuniculus; experiment: Tested for contraction of rabbit saphenous artery produced by 1 uM alpha,beta-MeATP at 37 degree C; Potency equal to ATP; type: functional
Cavia porcellus [6] = organism: Cavia porcellus; experiment: Tested for contraction of guinea pig isolated urinary bladder detrusor muscle at 37 degree C; Potency equal to ATP; type: functional; conditions: Muscle tissue
[7] = Agonism at turkey erythrocyte P2Y receptor.; type: functional, Meleagris gallopavo
Procedure, shortened: (§1)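 Turkey erythrocytes labeled 18–24 h at 37 °C with 2-[3H]myo-inositol in inositol-free DMEM; ghosts made by hypotonic lysis (5 mM Na phosphate pH 7.4, 5 mM MgCl2, 1 mM EGTA). PLC assay: ~175 μg protein ghosts, 1 μM GTPγS, Hepes pH 7.0 medium with 424 μM CaCl2, 2 mM EGTA; 5 min, 30 °C; total [3H]inositol phosphates by anion exchange; K0.5 averaged from 3–8 curves.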

Oryctolagus cuniculus [8] = organism: Oryctolagus cuniculus; experiment: Tested for contraction of rabbit saphenous artery produced by 1 uM alpha,beta-MeATP at 37 degree C; type: functional
Cavia porcellus [9] = organism: Cavia porcellus; experiment: Tested for contraction of guinea pig vas deferens at 37 degree C; Not active; type: functional
Oryctolagus cuniculus [10] = organism: Oryctolagus cuniculus; experiment: Tested for relaxation of carbachol-contracted rabbit mesenteric artery at 37 degree C; More potent than or equal to 2MeSATP; type: functional
Cavia porcellus [11] = organism: Cavia porcellus; experiment: Tested for contraction of guinea pig isolated urinary bladder detrusor muscle at 37 degree C; Not active; type: functional; conditions: Muscle tissue
Cavia porcellus [12] = organism: Cavia porcellus; experiment: Tested for relaxation of carbachol-contracted guinea pig taenia coli at 37 degree C; Less potent than or equal to ATP; type: functional
Cavia porcellus [13] = organism: Cavia porcellus; experiment: Tested for relaxation of carbachol-contracted guinea pig taenia coli at 37 degree C; Significantly more potent than ATP; type: functional
Oryctolagus cuniculus [14] = organism: Oryctolagus cuniculus; experiment: Tested for relaxation of carbachol-contracted rabbit mesenteric artery at 37 degree C; Significantly more potent than 2MeSATP; type: functional
Cavia porcellus [15] = organism: Cavia porcellus; experiment: Tested for contraction of guinea pig vas deferens at 37 degree C; Significantly more potent than ATP; type: functional
Cavia porcellus [16] = organism: Cavia porcellus; experiment: Tested for contraction of guinea pig isolated urinary bladder detrusor muscle at 37 degree C; 100 times more potent than ATP; type: functional; conditions: Muscle tissue
Oryctolagus cuniculus [17] = organism: Oryctolagus cuniculus; experiment: Tested for relaxation of carbachol-contracted rabbit aorta at 37 degree C; Significantly more potent than 2MeSATP; type: functional
Cavia porcellus [18] = organism: Cavia porcellus; experiment: Tested for relaxation of carbachol-contracted guinea pig taenia coli at 37 degree C; Significantly less potent than ATP; type: functional
Oryctolagus cuniculus [19] = organism: Oryctolagus cuniculus; experiment: Tested for relaxation of carbachol-contracted rabbit mesenteric artery at 37 degree C; Not active; type: functional
Oryctolagus cuniculus [20] = organism: Oryctolagus cuniculus; experiment: Tested for relaxation of carbachol-contracted rabbit aorta at 37 degree C; Not active; type: functional
Oryctolagus cuniculus [21] = organism: Oryctolagus cuniculus; experiment: Tested for relaxation of carbachol-contracted rabbit aorta at 37 degree C; More potent than or equal to 2MeSATP; type: functional
Oryctolagus cuniculus [22] = organism: Oryctolagus cuniculus; experiment: Tested for contraction of rabbit saphenous artery produced by 1 uM alpha,beta-MeATP at 37 degree C; Not active; type: functional
Cavia porcellus [23] = organism: Cavia porcellus; experiment: Tested for contraction of guinea pig vas deferens at 37 degree C; More potent than or equal to ATP; type: functional
Cavia porcellus [24] = organism: Cavia porcellus; experiment: Tested for relaxation of carbachol-contracted guinea pig taenia coli at 37 degree C; Potency equal to ATP; type: functional
Meleagris gallopavo = experiment: Tested for stimulation of production of inositol phosphate in turkey erythrocyte membrane; Not active; type: functional; procedure, shortened: as §1
Oryctolagus cuniculus [25] = organism: Oryctolagus cuniculus; experiment: Tested for relaxation of carbachol-contracted rabbit mesenteric artery at 37 degree C; Less potent or equal to 2MeSATP; type: functional

Nc1ncnc2c1ncn2[C@@H]1O[C@H](COP(=O)(O)OP(=O)(O)OP(=O)(O)O)[C@@H](O)[C@H]1O [ADENOSINE TRIPHOSPHATE]
Relative activity (Cavia porcellus [1]): 6.2 | Relative activity (Cavia porcellus [2]): 3.5 | Relative activity (Oryctolagus cuniculus [3]): 6 | Relative activity (Oryctolagus cuniculus [4]): 4.5 | Relative activity (Oryctolagus cuniculus [5]): Active | Relative activity (Cavia porcellus [6]): Active | K 0.5 [7]: 2800 nM

N#CCCCCCCSc1nc(N)c2ncn(C3O[C@H](COP(=O)(O)O)[C@@H](O)[C@H]3O)c2n1 (stereo partly specified)
Relative activity (Oryctolagus cuniculus [8]): 4.5% | Relative activity (Cavia porcellus [9]): inactive | Relative activity (Oryctolagus cuniculus [10]): 6.2 | Relative activity (Cavia porcellus [11]): inactive | K 0.5 [7]: 37000 nM | Relative activity (Cavia porcellus [12]): 4.4

N#CSCCCCCCCSc1nc(N)c2ncn(C3O[C@H](COP(=O)(O)OP(=O)(O)OP(=O)(O)O)[C@@H](O)[C@H]3O)c2n1 (stereo partly specified)
K 0.5 [7]: 25.9 nM

N#CCCCCCCSc1nc(N)c2ncn(C3O[C@H](COP(=O)(O)OP(=O)(O)OP(=O)(O)O)[C@@H](O)[C@H]3O)c2n1 (stereo partly specified)
Relative activity (Cavia porcellus [13]): 8.6 | Relative activity (Oryctolagus cuniculus [8]): 9.2% | Relative activity (Oryctolagus cuniculus [14]): 6.9 | Relative activity (Cavia porcellus [15]): Active | Relative activity (Cavia porcellus [16]): Active | Relative activity (Oryctolagus cuniculus [17]): 7 | K 0.5 [7]: 10 nM

C=CCCCCSc1nc(NC)c2ncn(C3O[C@H](COP(=O)(O)O)[C@@H](O)[C@H]3O)c2n1 (stereo partly specified)
Relative activity (Oryctolagus cuniculus [8]): 6.7% | Relative activity (Cavia porcellus [18]): Partially active | Relative activity (Oryctolagus cuniculus [19]): inactive | Relative activity (Cavia porcellus [9]): inactive | Relative activity (Cavia porcellus [11]): inactive | Relative activity (Oryctolagus cuniculus [20]): inactive | K 0.5 [7]: >100000 nM

Nc1nc(SC2CCCCC2)nc2c1ncn2C1O[C@H](COP(=O)(O)OP(=O)(O)OP(=O)(O)O)[C@@H](O)[C@H]1O (stereo partly specified)
Relative activity (Cavia porcellus [13]): 8 | Relative activity (Oryctolagus cuniculus [21]): 6.3 | Relative activity (Oryctolagus cuniculus [22]): inactive | Relative activity (Oryctolagus cuniculus [10]): 5.9 | Relative activity (Cavia porcellus [23]): Active | Relative activity (Cavia porcellus [6]): Active | K 0.5 [7]: 24 nM

CSc1nc(N)c2ncn([C@@H]3O[C@H](COP(=O)(O)OP(=O)(O)O)[C@@H](O)[C@H]3O)c2n1
Relative activity (Oryctolagus cuniculus [14]): Active | Relative activity (Oryctolagus cuniculus [17]): Active | K 0.5 [7]: 6 nM

CSc1nc(N)c2ncn([C@@H]3O[C@H](COP(=O)(O)OP(=O)(O)OP(=O)(O)O)[C@@H](O)[C@H]3O)c2n1
Relative activity (Cavia porcellus [13]): 8 | Relative activity (Oryctolagus cuniculus [14]): 6.5 | Relative activity (Cavia porcellus [2]): Active | Relative activity (Oryctolagus cuniculus [22]): inactive | Relative activity (Cavia porcellus [6]): Active | Relative activity (Oryctolagus cuniculus [17]): 6.8 | K 0.5 [7]: 8 nM

Nc1ccc(CCSc2nc(N)c3ncn([C@@H]4O[C@H](COP(=O)(O)OP(=O)(O)OP(=O)(O)O)[C@@H](O)[C@H]4O)c3n2)cc1
K 0.5 [7]: 1.53 nM

C=CCCCCSc1nc(N)c2ncn(C3O[C@H](COP(=O)(O)O)[C@@H](O)[C@H]3O)c2n1 (stereo partly specified)
Relative activity (Cavia porcellus [9]): inactive | Relative activity (Oryctolagus cuniculus [22]): inactive | Relative activity (Oryctolagus cuniculus [10]): 6.3 | Relative activity (Cavia porcellus [11]): inactive | Relative activity (Cavia porcellus [24]): 5 | Relative activity (Oryctolagus cuniculus [17]): 7 | K 0.5 [7]: 328 nM

NCCCCCCCSc1nc(N)c2ncn(C3O[C@H](COP(=O)(O)OP(=O)(O)OP(=O)(O)O)[C@@H](O)[C@H]3O)c2n1 (stereo partly specified)
K 0.5 [7]: 72.8 nM

Nc1ncnc2c1ncn2[C@@H]1O[C@H](COP(=O)(O)O)[C@@H](O)[C@H]1O [ADENOSINE PHOSPHATE]
Relative activity (Cavia porcellus [18]): Partially active | K 0.5 (Meleagris gallopavo): inactive | Relative activity (Cavia porcellus [9]): inactive | Relative activity (Oryctolagus cuniculus [22]): inactive | Relative activity (Oryctolagus cuniculus [4]): 4.8 | Relative activity (Cavia porcellus [11]): inactive | Relative activity (Oryctolagus cuniculus [25]): 5
